The values that follow come from BindingDB's records for doi:10.1021/jm9811256 (Academy of Sciences of The Czech Republic, 1999).

A short description of assay [1]: Inhibition of herpes simplex virus type 1 thymidine kinase (HSV-1 TK-) B2006 strain.
Assay [2] has as its target T1, Thymidine kinase (Human herpesvirus 3, UniProt Q6QCL9).
T1 sequence (Q6QCL9 whole entry): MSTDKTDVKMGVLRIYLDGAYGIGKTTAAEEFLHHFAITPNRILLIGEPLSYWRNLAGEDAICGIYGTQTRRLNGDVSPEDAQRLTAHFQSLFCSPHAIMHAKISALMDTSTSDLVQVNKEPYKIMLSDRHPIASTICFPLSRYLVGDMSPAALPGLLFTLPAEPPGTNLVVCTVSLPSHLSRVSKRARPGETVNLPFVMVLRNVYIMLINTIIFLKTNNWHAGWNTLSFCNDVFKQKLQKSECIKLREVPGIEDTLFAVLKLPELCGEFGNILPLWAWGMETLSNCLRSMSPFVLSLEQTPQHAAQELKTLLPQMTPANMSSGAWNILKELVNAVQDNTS
The assay is described as follows: Inhibitory activity against varicella zoster virus thymidine kinase (VZV TK+) YS strain. The essentials:
(§1)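 HEL cell cultures were grown to confluence and infected with 100 CCID50 of VZV. After a 1 h adsorption period, unbound virus was removed and compound was added at serial concentrations (400, 200, 100, ... μg/mL). Cytopathic effect was read when untreated virus controls reached full cytopathicity.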

Assay [3] in a line: Inhibitory activity against herpes simplex virus type 1 (HSV-1) thymidine kinase (TK) VMW 1837 strain.
Assay [4] in a line: Inhibition of varicella zoster virus thymidine kinase (VZV TK+) YS/R strain.
Assay [5] can be described thus: Inhibitory activity against varicella zoster virus thymidine kinase (VZV TK+) OKA strain.
Assay [6] is described as follows: Inhibitory activity against varicella zoster virus thymidine kinase (VZV TK-) 07/1 strain.
Assay [7] addresses T1, Thymidine kinase. Description: Inhibitory activity against varicella zoster virus thymidine kinase (VZV TK+) OKA strain. The essentials:
as §1

Assay [8] can be described thus: Inhibitory activity against varicella zoster virus thymidine kinase (VZV TK+) YS strain.

pEC50: −log10 of the molar value. Where only a bound is given, the exact number is not on record here.

As usually defined, the pEC50 is the EC50 on a negative log10 scale, so that one unit is a factor of ten. The low end stands for a high EC50, the high end for a low EC50. On to `Nc1cc2c(ncn2CCOCP(=O)(O)O)c(O)n1`, for which the pEC50 in assay [1] was 4.62; in assay [2] it was 5.26; in assay [3], 5.16; in assay [4], 5.75; in assay [5], 5.59; in assay [6] it was 5.49.
As to `CC(C)CCCCCOP(=O)(COCCn1cnc2c(O)nc(N)nc21)OCCCCCC(C)C`, the negative logarithm of the EC50 (pEC50) in assay [1] was less than 3.81; in assay [3], less than 3.81; in assay [7], 4.67; in assay [6] it was 4.46; in assay [8], 5.09.
`Nc1nc(F)nc2c1ncn2CCOCP(=O)(O)O`: the pEC50 in assay [1] was 4.16; in assay [3], 3.62; in assay [5] it was 4.07; in assay [6], 3.95; in assay [8], 4.00.
`NC1=NC2N=CC=NC2C(=O)N1CCOCP(=O)(O)O` (stereo unspecified): the pEC50 was 3.64 in assay [1]; 3.64 in assay [3]; 4.58 in assay [5]; 4.00 in assay [6]; 3.94 in assay [8].
Consider `Cc1nc(N)nc2c1ncn2CCOCP(=O)(O)O`, for which the pEC50 is 3.28 in assay [1]; 3.16 in assay [3]; less than 3.76 in assay [5]; less than 3.76 in assay [6]; less than 3.76 in assay [8].
For `CC(C)CCCCCOP(=O)(COCCn1cnc2c(N)nc(N)nc21)OCCCCCC(C)C`, the pEC50 was less than 4.51 in assay [1]; less than 4.51 in assay [3]; less than 5.01 in assay [5]; less than 4.41 in assay [6]; 5.20 in assay [8].
As to `CC(C)OP(=O)(O)COCCn1cnc2c(N)nc(N)nc21`, the pEC50 in assay [1] was less than 2.92; in assay [3], less than 2.92; in assay [5], 4.01; in assay [6], less than 3.82; in assay [8] it was less than 3.82.
Regarding `CC(C)OP(=O)(O)COCCn1cnc2c(N)ncnc21`, the pEC50 in assay [1] is less than 2.90; in assay [3] it was 3.02; in assay [5] it was less than 3.80; in assay [6], less than 3.80; in assay [8], less than 3.80.
